Source: ChEMBL document CHEMBL2424628, “Discovery of potent and selective nonsteroidal indazolyl amide glucocorticoid receptor agonists” (Bioorg Med Chem Lett, 2013)

Assays:
Glucocorticoid receptor [1] = target: T1, Glucocorticoid receptor (Homo sapiens, UniProt P04150); test: Agonist activity at glucocorticoid receptor in human A549 cells assessed as inhibition of PMA-induced AP-1 activation by luciferase reporter gene assay; format: cell-based
T1 sequence (P04150 whole entry): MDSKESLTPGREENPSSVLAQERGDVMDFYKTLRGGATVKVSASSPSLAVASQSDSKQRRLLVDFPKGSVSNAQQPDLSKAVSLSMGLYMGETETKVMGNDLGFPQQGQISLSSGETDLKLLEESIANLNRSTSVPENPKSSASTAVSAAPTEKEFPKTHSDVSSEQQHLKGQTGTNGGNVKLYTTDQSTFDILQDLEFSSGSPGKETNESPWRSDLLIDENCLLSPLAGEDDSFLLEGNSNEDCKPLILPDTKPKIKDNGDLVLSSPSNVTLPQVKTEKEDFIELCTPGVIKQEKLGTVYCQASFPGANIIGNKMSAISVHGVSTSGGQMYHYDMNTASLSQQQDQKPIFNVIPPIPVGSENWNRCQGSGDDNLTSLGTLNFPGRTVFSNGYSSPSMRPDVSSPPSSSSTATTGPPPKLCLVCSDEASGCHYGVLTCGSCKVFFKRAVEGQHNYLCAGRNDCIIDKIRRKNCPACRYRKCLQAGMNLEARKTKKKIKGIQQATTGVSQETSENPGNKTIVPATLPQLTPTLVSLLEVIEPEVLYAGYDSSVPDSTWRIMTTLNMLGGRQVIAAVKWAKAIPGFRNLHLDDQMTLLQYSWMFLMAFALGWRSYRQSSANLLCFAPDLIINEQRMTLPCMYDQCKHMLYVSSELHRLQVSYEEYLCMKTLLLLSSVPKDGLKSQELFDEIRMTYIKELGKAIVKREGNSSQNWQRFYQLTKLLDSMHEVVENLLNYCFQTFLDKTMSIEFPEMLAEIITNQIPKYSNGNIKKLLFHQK

Glucocorticoid receptor [2] = target: T1, Glucocorticoid receptor; test: Binding affinity to glucocorticoid receptor (unknown origin) by fluorescence polarization assay
[3] = target: T2, Glucocorticoid receptor (Homo sapiens) (UniProt P04150); test: Agonist activity at glucocorticoid receptor in human A549 cells assessed as inhibition of PMA-induced AP-1 activation by luciferase reporter gene assay relative to dexamethasone; format: cell-based
T2 sequence (whole entry): T1 sequence (P04150 whole entry)
Summary of the method: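 A549 lung epithelial cells stably carrying a luciferase reporter with 5 copies of the AP-1 response element; AP-1 induced with PMA (15 ng/ml). Compound inhibition of induction read as decreased luciferase. […] Means of two or more experiments in triplicate.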

Glucocorticoid receptor [4] = target: T1, Glucocorticoid receptor; test: Agonist activity at glucocorticoid receptor in human A549 cells assessed as inhibition of IL-1beta-induced NF-kappaB dependent E-selectin activation by luciferase reporter gene assay; format: cell-based
[5] = target: T2, Glucocorticoid receptor (Homo sapiens); test: Transactivation of glucocorticoid receptor ligand binding domain (unknown origin) transfected in human HeLa cells assessed as activation of NP-1 by GAL4 luciferase reporter gene assay relative to dexamethasone; format: cell-based
Summary of the method: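 HeLa line (NP-1) stably transfected with a GR ligand binding domain chimera in a GAL4 luciferase reporter system, run in agonist mode. Direct GR-LBD activation read as increased luciferase activity. Means of two or more experiments in triplicate.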

[6] = target: T2, Glucocorticoid receptor (Homo sapiens); test: Agonist activity at glucocorticoid receptor in human A549 cells assessed as inhibition of IL-1beta-induced NF-kappaB dependent E-selectin activation by luciferase reporter gene assay relative to dexamethasone; format: cell-based
Glucocorticoid receptor [7] = target: T1, Glucocorticoid receptor; test: Transactivation of glucocorticoid receptor ligand binding domain (unknown origin) transfected in human HeLa cells assessed as activation of NP-1 by GAL4 luciferase reporter gene assay; format: cell-based

Row | Compound | EC50 (Glucocorticoid receptor [1]) [nM] | Ki (Glucocorticoid receptor [2]) [nM] | Efficacy [3] [%] | EC50 (Glucocorticoid receptor [4]) [nM] | Efficacy [5] [%] | Efficacy [6] [%] | EC50 (Glucocorticoid receptor [7]) [nM]
1 | CC(C)(C(=O)Nc1nncs1)C(c1ccccc1)c1ccc2c(cnn2C2CCCCCC2)c1 (racemic) |  |  | 85 |  | 60 | 86 | 
2 | CC(C)n1ncc2cc(C(c3ccccc3)C(C)(C)C(=O)Nc3nncs3)ccc21 (racemic) |  |  | 82 |  | < 30 | 44 | 
3 | COc1cccc(-n2ncc3cc(C(c4ccccc4)C(C)(C)C(=O)Nc4nncs4)ccc32)c1 (racemic) | 1200 |  | < 30 |  | < 30 |  | > 10000
4 | CC(C)(C(=O)Nc1nncs1)C(c1ccccc1)c1ccc2c(cnn2-c2ccc(Br)cc2)c1 (racemic) | 956 |  | < 30 |  |  |  | 
5 | CC(C)(C(=O)Nn1ncnn1)C(c1ccccc1)c1ccc2c(cnn2-c2ccc(F)cc2)c1 (racemic) | > 10000 | 17 |  |  |  |  | 
6 | CC(C(=O)Nc1nncs1)C(c1ccccc1)c1ccc2c(cnn2-c2ccc(F)cc2)c1 (single isomer, unassigned; diastereomer 4) |  |  | 89 |  | 100 |  | 
7 | CC(C(=O)Nc1nncs1)[C@@H](c1ccccc1)c1ccc2c(cnn2-c2ccc(F)cc2)c1 (single isomer, unassigned; diastereomer 2) |  |  | 103 |  | 76 |  | 
8 | CC(C)(Cc1ccc2c(cnn2-c2ccc(F)cc2)c1)C(=O)Nc1nncs1 | 4320 |  | 36 |  |  |  | 
9 | CC(C(=O)Nc1nncs1)[C@@H](c1ccccc1)c1ccc2c(cnn2-c2ccc(F)cc2)c1 (single isomer, unassigned; diastereomer 3) |  |  | 106 |  | 122 |  | 
10 | CC(C(=O)Nc1nncs1)C(c1ccccc1)c1ccc2c(cnn2-c2ccc(F)cc2)c1 (single isomer, unassigned; diastereomer 1) |  |  | 42 |  |  |  | 
11 | CC(C)CC(c1ccc2c(cnn2-c2ccc(F)cc2)c1)C(C)(C)C(=O)Nc1nncs1 (racemic) |  |  | 60 |  |  |  | 
12 | Cc1csc(NC(=O)C(C)(C)C(c2ccccc2)c2ccc3c(cnn3-c3ccc(F)cc3)c2)n1 (racemic) |  |  | 74 |  |  |  | 
13 | CC(C)(C(=O)Nc1nncs1)C(c1ccccc1)c1ccc2c(cnn2CCCO)c1 (racemic) | 1020 | 17 | 45 |  |  |  | 
14 | CC(C)(C(=O)Nc1nncs1)C(c1ccccc1)c1ccc2c(cnn2CCc2ccccc2)c1 (racemic) | > 10000 | 46 | < 30 |  |  |  | 
15 | CC(C)(C(=O)Nc1nccs1)C(c1ccncc1)c1ccc2c(cnn2-c2ccc(F)cc2)c1 (racemic) |  |  | 60 |  |  |  | 
16 | CC(C)(C(=O)Nc1nncs1)C(c1ccccc1)c1ccc2c(cnn2Cc2ccccc2)c1 (racemic) | 1930 |  | 62 |  |  |  | 

Further compounds by falling EC50 (Glucocorticoid receptor [1]), results first:

Row | EC50 (Glucocorticoid receptor [1]) [nM] | Ki (Glucocorticoid receptor [2]) [nM] | Efficacy [3] [%] | EC50 (Glucocorticoid receptor [4]) [nM] | Efficacy [5] [%] | Efficacy [6] [%] | EC50 (Glucocorticoid receptor [7]) [nM] | Compound
17 | 705 |  | 37 |  |  |  |  | CC(C)(C(=O)Nc1nncs1)C(Cc1ccccc1)c1ccc2c(cnn2-c2ccc(F)cc2)c1 (racemic)
18 | 550 |  | 32 | 1050 |  | 27 |  | CC(C)(C(=O)Nc1nncs1)C(c1ccccc1)c1ccc2c(cnn2CCO)c1 (racemic)
19 | 349 | 4 | 58 | 185 |  | 35 | > 10000 | CC(C)(C(=O)Nc1nncs1)[C@H](c1ccccc1)c1ccc2c(cnn2-c2cccnc2)c1
20 | 271 |  | 69 | > 5000 | < 30 | < 30 | > 10000 | CC(C)(C(=O)Nc1nncs1)C(c1ccccc1)c1ccc2c(cnn2-c2ccc(O)cc2)c1 (racemic)
21 | 141 |  | 56 |  |  |  |  | Cc1nnc(NC(=O)C(C)(C)C(c2ccccc2)c2ccc3c(cnn3-c3ccc(F)cc3)c2)s1 (racemic)
22 | 127 |  | 62 |  |  |  |  | CC(C)(C(=O)Nc1nncs1)C(c1ccccc1)c1ccc2c(cnn2-c2ccccn2)c1 (racemic)
23 | 114 |  | 76 | 1820 | < 30 | 77 | > 10000 | CC(C)Cn1ncc2cc(C(c3ccccc3)C(C)(C)C(=O)Nc3nncs3)ccc21 (racemic)
24 | 106 | 1.9 | 56 | 78 | < 30 | 56 | > 10000 | CC(C)(C(=O)Nc1nncs1)C(c1ccccc1)c1ccc2c(cnn2-c2ccncc2)c1 (racemic)
25 | 87 |  | 62 |  |  |  |  | CCC(c1ccc2c(cnn2-c2ccc(F)cc2)c1)C(C)(C)C(=O)Nc1nccs1 (racemic)
26 | 82 |  | 47 |  |  |  |  | CC(C)(C(=O)Nc1nccs1)C(c1ccc2c(cnn2-c2ccc(F)cc2)c1)C1CCCC1 (racemic)
27 | 81 |  | 29 |  |  |  |  | CC(C)C(c1ccc2c(cnn2-c2ccc(F)cc2)c1)C(C)(C)C(=O)Nc1nncs1 (racemic)
28 | 73 |  | 68 |  |  |  |  | CC(C)(C(=O)Nc1ccsc1)C(c1ccccc1)c1ccc2c(cnn2-c2ccc(F)cc2)c1 (racemic)
29 | 66 | 18 | 55 |  |  |  |  | CC(C)(C(=O)Nc1nccs1)C(c1ccc2c(cnn2-c2ccc(F)cc2)c1)C1CCCCC1 (racemic)
30 | 56 |  | 76 | 143 | < 30 | 62 | > 10000 | COc1ccc(-n2ncc3cc(C(c4ccccc4)C(C)(C)C(=O)Nc4nncs4)ccc32)cc1 (racemic)
31 | 49 |  | 48 |  |  |  |  | Cc1cnc(NC(=O)C(C)(C)C(c2ccccc2)c2ccc3c(cnn3-c3ccc(F)cc3)c2)s1 (racemic)
32 | 24 | 2.7 | 79 | 15 | 41 | 77 | 208 | CC(C)(C(=O)Nc1nncs1)[C@@H](c1ccccc1)c1ccc2[nH]ncc2c1
33 | 23 | 18 | 81 |  |  |  |  | CC(C)(C(=O)Nc1nncs1)C(c1ccccc1)c1ccc2c(cnn2-c2ccc(F)cc2)c1 (racemic)
34 | 23 |  | 96 | 10 | 55 | 84 | 256 | CC(C)(C(=O)Nc1nncs1)C(c1ccccc1)c1ccc2c(cnn2-c2ccc(Cl)cc2)c1 (racemic)
35 | 20 |  | 73 |  |  |  |  | CC(C)(C(=O)Nc1nncs1)C(c1ccccc1)c1ccc2c(cnn2-c2ccccc2)c1 (racemic)
36 | 19 | 0.9 | 74 | 19 | 57 | 77 | 132 | CC(C)(C(=O)Nc1nncs1)[C@@H](c1ccccc1)c1ccc2c(cnn2-c2cccnc2)c1
37 | 17 | 11 | 73 |  |  |  |  | CC(C)(C(=O)Nn1nccn1)C(c1ccccc1)c1ccc2c(cnn2-c2ccc(F)cc2)c1 (racemic)
38 | 4.1 | 15 | 79 |  |  |  |  | CC(C)(C(=O)Nc1nccs1)C(c1ccccc1)c1ccc2c(cnn2-c2ccc(F)cc2)c1 (racemic)
39 | 1.4 | 6 | 92 | 0.5 | 94 | 97 | 7.6 | CC(C)(C(=O)Nc1nccs1)[C@@H](c1ccccc1)c1ccc2c(cnn2-c2ccc(F)cc2)c1
